Among the data in the array DNA melting data of Ke et al. (doi:10.1101/2024.01.08.574731) are folding enthalpy and Tm values, retold here.

The nature of data set [1]: folding enthalpy; higher = less favourable; fluorescence melt of hairpins on a sequencing array, two-state fit. The settings on record: sodium 0.088 M. An outline of the steps:
(§1)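 Hairpins were imaged by Cy3 fluorescence on a sequenced MiSeq flow cell with annealed Cy3 and quencher oligos, in 50 mM Na-HEPES pH 8.0, 25 mM NaCl, in 2.5 °C steps up to 60 °C. Bootstrapped two-state fits of normalised signals gave melting temperature and folding enthalpy. Four replicates were combined by inverse variance, and fitted temperatures were raised by 9.35 °C to match UV melts.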

Data set [2] is described as follows: melting temperature; fluorescence melt of hairpins on a sequencing array, two-state fit, raised by 9.35 °C to match UV melts. Particulars: sodium 0.088 M. The procedure, abridged:
as §1

On to GCAGCGCGAAAGCGCCGC ((.((((....)))).)), for which the folding enthalpy in data set [1] was -15.5 kcal/mol. Further, the Tm in data set [2] worked out at 67.4 °C.
For GCAGCGCGAAAGCGGCGC ((..(((....)))..)), the folding enthalpy in data set [1] is -21.6 kcal/mol. Moreover, the Tm in data set [2] is 67.5 °C.
Turning to GCAGCGCGAAAGCGGGGC ((..(((....)))..)), the folding enthalpy in data set [1] was -28 kcal/mol. The Tm in data set [2] turned out to be 67.2 °C.
On to GCAGCGCGAAAGCGTGGC ((..(((....)))..)), for which the folding enthalpy in data set [1] is -23.1 kcal/mol. The Tm in data set [2] came out at 64.2 °C.
Take GCAGCTCCGAAAGGATGC (((..(((....)))))): the folding enthalpy in data set [1] was -16.2 kcal/mol. Also, the Tm in data set [2] is 41.5 °C.
As to GCAGCTGCGAAAGCATGC (((..(((....)))))), in data set [1], the folding enthalpy is -11.6 kcal/mol. Also, in data set [2], the Tm turned out to be 45.1 °C.
For GCAGCTGGAAACAGCTAC (.(((((....))))).), the folding enthalpy in data set [1] was -14 kcal/mol. Moreover, in data set [2], the Tm is 42.1 °C.
GCAGCTTCGAAAGAATGC (((..(((....)))))): the folding enthalpy in data set [1] was -12.8 kcal/mol. The Tm in data set [2] came to 29.1 °C.
Take GCAGGACGAAAGTCTGC (((.(((....)))))): the folding enthalpy in data set [1] was -31.7 kcal/mol. The Tm in data set [2] amounted to 58.4 °C.
As for GCAGGAGAAATCCTGC ((((((....)))))), in data set [1], the folding enthalpy was -36.1 kcal/mol. Moreover, the Tm in data set [2] was found to be 61.1 °C.
Regarding GCAGGCGAAAGCCCCTGC ((((((....)))..))), the folding enthalpy in data set [1] was -15.9 kcal/mol. The Tm in data set [2] amounted to 40.6 °C.
As to GCAGGCGAAAGCCGTTGC ((((((....)))..))), the folding enthalpy in data set [1] is -12.6 kcal/mol. Moreover, the Tm in data set [2] was determined as 53.7 °C.
GCAGGCGAAAGCCTCTGC ((((((....)))..))): in data set [1], the folding enthalpy was -12 kcal/mol. Besides, in data set [2], the Tm turned out to be 46.7 °C.
GCAGGCGAAAGCCTGTGC ((((((....)))..))): in data set [1], the folding enthalpy was -14.2 kcal/mol. In data set [2], the Tm came out at 68.2 °C.
GCAGGGAAACCTGC (((((....))))): the folding enthalpy in data set [1] is -28.1 kcal/mol. The Tm in data set [2] turned out to be 62.7 °C.
The matching figures for GCAGGGCCGAAAGGCTGC (((..(((....)))))): -14.3 kcal/mol and 55.3 °C.
For GCAGGGCGAAAGCACGGC ((.(.((....)).).)), in data set [1], the folding enthalpy is -33.9 kcal/mol. In addition, the Tm in data set [2] came out at 65 °C.
As for GCAGGGCGAAAGCCAAGC ((..(((....)))..)), the folding enthalpy in data set [1] is -17.2 kcal/mol. For the same sequence, the Tm in data set [2] is 53.4 °C.
Turning to GCAGGGCGAAAGCCTGC (((.(((....)))))), in data set [1], the folding enthalpy is -20.3 kcal/mol. Also, in data set [2], the Tm came out at 68 °C.
For GCAGGGCGAAAGCGCAGC ((.(.((....)).).)), in data set [1], the folding enthalpy was -11.9 kcal/mol. Further, the Tm in data set [2] was determined as 54.8 °C.
The matching figures for GCAGGGGCGAAAGCCTGC (((..(((....)))))): -17.6 kcal/mol and 53.7 °C.
As to GCAGGTCCGAAAGGATGC (((..(((....)))))), the folding enthalpy in data set [1] is -16.6 kcal/mol. For the same sequence, the Tm in data set [2] is 37.7 °C.
Consider GCAGGTCGAAAGACTTGC (((.(((....))).))), for which the folding enthalpy in data set [1] was -41.2 kcal/mol. Besides, the Tm in data set [2] came to 56.7 °C.
In the case of GCAGGTGGAAACATCTGC ((((.((....)).)))), the folding enthalpy in data set [1] was -37.8 kcal/mol. The Tm in data set [2] worked out at 52.9 °C.
For GCAGGTGGAAACGCTTGC (((.(.(....).).))) the same measures were -23 kcal/mol and 46.6 °C.
Take GCAGTACGAAAGTATTGC (((.(((....))).))): in data set [1], the folding enthalpy is -45.2 kcal/mol. The Tm in data set [2] is 52.8 °C.
On to GCAGTAGGAAACTACTGC (((((((....))))))), for which the folding enthalpy in data set [1] is -54 kcal/mol. The Tm in data set [2] stood at 64.6 °C.
The matching figures for GCAGTCCGAAAGGAATGC (((.(((....))).))): -38.1 kcal/mol and 62.1 °C.
With GCAGTCCGAAAGGAGTGC (((.(((....))).))), the folding enthalpy in data set [1] is -47.7 kcal/mol. In addition, in data set [2], the Tm was 65.8 °C.
The matching figures for GCAGTCCGAAAGGATTGC (((.(((....))).))): -46.3 kcal/mol and 60.2 °C.
On to GCAGTCGAAAGACACTGC ((((((....)))..))), for which, in data set [1], the folding enthalpy was -18 kcal/mol. Besides, the Tm in data set [2] came out at 43.5 °C.
For GCAGTCGAAAGACCTTGC ((((((....)))..))) the same measures were -13.3 kcal/mol and 33.8 °C.
For GCAGTCGAAAGACTTTGC ((((((....)))..))) the same measures were -17.7 kcal/mol and 35.7 °C.
As to GCAGTCGGAAACGACCGC ((.((((....)))).)), in data set [1], the folding enthalpy is -27.3 kcal/mol. In data set [2], the Tm came to 52 °C.
Turning to GCAGTCGGAAACGATTGC (((.(((....))).))), the folding enthalpy in data set [1] is -43.6 kcal/mol. Also, the Tm in data set [2] was found to be 54.4 °C.
GCAGTCTCGAAAGAGTGC (((..(((....)))))): in data set [1], the folding enthalpy is -25.4 kcal/mol. Moreover, the Tm in data set [2] was found to be 45.8 °C.
Consider GCAGTGCGAAAGCATCGC ((..(((....)))..)), for which, in data set [1], the folding enthalpy was -14.9 kcal/mol. Also, the Tm in data set [2] came to 55.2 °C.
